The target of data set [1] is T1, Bcl-2-like protein 1 (Homo sapiens, UniProt Q07817). As to the kind of experiment: Inhibition of Bcl-XL-mediated cell death reduction expressed in serum starved mouse 3T3 cells assessed as residual cell viability at 5 uM incubated for 96 hrs by propidium iodide staining based FACS method. The settings on record: NIH3T3. An outline of the steps:
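3T3 cells infected with pMig-hBcl-xL vector to overexpress human Bcl-xL, maintained in DMEM/10% FBS. Compound 5 µM given under serum starvation; % residual viability scored at 96 h by propidium iodide staining and FACS.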

Data set [2] deals with Apoptosis regulator Bcl-2 (Homo sapiens, UniProt P10415). Kind of data set: Inhibition of GST-tagged recombinant Bcl2 interaction with biotinylated Bim peptide by ELISA based competitive binding assay. An outline of the steps: (§1)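 Plates coated with anti-GST antibody (1 µg/mL, overnight, 4 °C), blocked in PBS/1% BSA. GST-tagged Bcl-xL, Bcl-2, Bfl-1 or Mcl-1 (10 ng/mL) bound 2 h, RT. Compound added for 1 h, then biotinylated Bim peptide (1 nM) for 1 h. HRP-streptavidin detection, acid stop, OD 450 nm; EC50 derived.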
(In general: ELISA stands for enzyme-linked immunosorbent assay.)

The target in data set [3] is Induced myeloid leukemia cell differentiation protein Mcl-1 (Homo sapiens, UniProt Q07820). Kind of data set: Inhibition of GST-tagged recombinant Mcl1 interaction with biotinylated Bim peptide by ELISA based competitive binding assay. An outline of the steps: as §1
Data set [4] has as its target T1, Bcl-2-like protein 1. Kind of data set: Inhibition of GST-tagged recombinant Bcl-XL interaction with biotinylated Bim peptide by ELISA based competitive binding assay. An outline of the steps: as §1
In data set [5] the target is T2, Bcl-2-related protein A1 (Homo sapiens, UniProt Q16548).
T2 sequence (Q16548 whole entry): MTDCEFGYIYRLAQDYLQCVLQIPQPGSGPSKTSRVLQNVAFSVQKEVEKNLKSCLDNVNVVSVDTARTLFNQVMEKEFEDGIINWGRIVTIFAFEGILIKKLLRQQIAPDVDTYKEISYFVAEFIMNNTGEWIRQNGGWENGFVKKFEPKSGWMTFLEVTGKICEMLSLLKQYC
As to the kind of experiment: Inhibition of GST-tagged recombinant Bfl1 interaction with biotinylated Bim peptide by ELISA based competitive binding assay. The essentials:
as §1

For data set [6], the system named is BP3. Kind of data set: Induction of apoptosis in human BP3 cells at 10 uM incubated for 24 hrs by Annexin V and propidium iodide staining based FACS method. It counts as functional, cell-based. The essentials:
(§2)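 Tumour lines grown in RPMI with 10% FBS, 2 mM glutamine, 10 mM Hepes and gentamicin; PBMC from healthy donors, purified on Ficoll gradient, same medium. Cells exposed 24 h, then Annexin V/propidium iodide labelling and flow cytometry. Specific viability = (% viable treated × 100)/% viable untreated.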

The test system of data set [7] is RS4-11. Kind of data set: Induction of apoptosis in human RS4:11 cells at 10 uM incubated for 24 hrs by Annexin V and propidium iodide staining based FACS method. Format: functional, cell-based. An outline of the steps:
as §2
On the technique in general: Flow cytometry measures light scatter and fluorescence of single cells or particles in a stream.

Data set [8] concerns IM-9. As to the kind of experiment: Induction of apoptosis in human IM9 cells at 10 uM incubated for 24 hrs by Annexin V and propidium iodide staining based FACS method. It counts as functional, cell-based. The essentials: as §2
The subject of data set [9] is MEF. Kind of data set: Induction of cell death in mouse MEF cells containing Bax/Bak double knock out at 10 uM by Annexin V and propidium iodide staining based FACS method. It counts as functional. An outline of the steps:
(§3)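 Wild-type and DKO MEFs kept in DMEM with 10% FBS, 2 mM glutamine, 10 mM Hepes and gentamicin. Cultured in medium alone or with compound, staurosporine 1 µM as reference. Viability read by flow cytometry; mean ± SEM of 3 independent experiments.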

In data set [10] the test system is PBMC. Kind of data set: Induction of apoptosis in human PBMCs at 5 or 10 uM incubated for 24 hrs by Annexin V and propidium iodide staining based FACS method. Format: cell-based. The essentials:
as §2

In data set [11] the test system is MEF. Kind of data set: Induction of cell death in mouse MEF cells containing Bax/Bak double knock out at 1.25 to 10 uM by Annexin V and propidium iodide staining based FACS method. It counts as functional. The essentials:
as §3

Data set [12] concerns MEF. As to the kind of experiment: Induction of cell death in mouse MEF cells containing Bax/Bak double knock out at 1 uM by Annexin V and propidium iodide staining based FACS method. It counts as functional. An outline of the steps: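 Wild-type and Bax/Bak double-knockout MEFs were grown in DMEM with 10% FBS, 2 mM glutamine, 10 mM Hepes and gentamicin. They were treated for 24 h and stained with propidium iodide, with or without Annexin V, then analysed by flow cytometry. Data are mean ± SEM of 3 independent experiments.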

Data set [13] concerns BP3. Kind of data set: Induction of apoptosis in human BP3 cells at 5 uM incubated for 24 hrs by Annexin V and propidium iodide staining based FACS method. It counts as functional, cell-based. An outline of the steps:
(§4)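 Cells grown in RPMI with 10% FBS, 2 mM glutamine, 10 mM Hepes and gentamicin. Exposed to compound for 24 h, then labelled with Annexin V and propidium iodide and read by flow cytometry. Specific viability = (% viable treated × 100)/% viable untreated.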

The subject of data set [14] is RS4-11. As to the kind of experiment: Induction of apoptosis in human RS4:11 cells at 5 uM incubated for 24 hrs by Annexin V and propidium iodide staining based FACS method. It counts as functional, cell-based. An outline of the steps:
as §4

The test system of data set [15] is IM-9. Kind of data set: Induction of apoptosis in human IM9 cells at 5 uM incubated for 24 hrs by Annexin V and propidium iodide staining based FACS method. It counts as functional, cell-based. An outline of the steps:
as §4

Calls of active or inactive are those of the source. The rule behind the calls is not given here.

We go through 32 compounds from ChEMBL document CHEMBL2169820, “Synthesis and biological activities of polyquinoline derivatives: new Bcl-2 family protein modulators” (Eur J Med Chem, 2012).

T1 sequence (Q07817 whole entry): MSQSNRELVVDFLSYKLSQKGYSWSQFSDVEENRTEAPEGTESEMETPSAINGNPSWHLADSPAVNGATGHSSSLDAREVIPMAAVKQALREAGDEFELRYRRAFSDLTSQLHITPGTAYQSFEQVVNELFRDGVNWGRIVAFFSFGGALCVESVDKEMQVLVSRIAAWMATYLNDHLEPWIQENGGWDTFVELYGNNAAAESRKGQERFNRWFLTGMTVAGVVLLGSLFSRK
Induced myeloid leukemia cell differentiation protein Mcl-1, sequence (Q07820 whole entry): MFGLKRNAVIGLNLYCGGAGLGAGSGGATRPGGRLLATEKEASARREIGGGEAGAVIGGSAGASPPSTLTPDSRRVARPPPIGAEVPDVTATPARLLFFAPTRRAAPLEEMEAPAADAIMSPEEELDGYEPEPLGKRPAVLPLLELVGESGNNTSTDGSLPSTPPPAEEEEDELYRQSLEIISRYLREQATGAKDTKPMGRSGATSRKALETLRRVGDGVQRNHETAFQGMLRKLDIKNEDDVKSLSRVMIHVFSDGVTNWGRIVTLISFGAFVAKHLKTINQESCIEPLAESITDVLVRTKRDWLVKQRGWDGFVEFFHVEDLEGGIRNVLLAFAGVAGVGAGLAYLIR
Apoptosis regulator Bcl-2, sequence (P10415 whole entry): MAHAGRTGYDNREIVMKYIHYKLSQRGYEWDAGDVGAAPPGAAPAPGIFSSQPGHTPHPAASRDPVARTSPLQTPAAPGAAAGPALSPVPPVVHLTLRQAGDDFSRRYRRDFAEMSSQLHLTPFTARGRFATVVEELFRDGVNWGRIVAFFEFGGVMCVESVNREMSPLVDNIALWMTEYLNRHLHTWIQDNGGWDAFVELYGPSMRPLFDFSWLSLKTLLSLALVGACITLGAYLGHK

Turning to `CCCOc1nc2cc(-c3cc4ccccc4nc3N3CCCC3)cc(C(C)C)c2cc1-c1cc(C(C)C)c2ccc(OCC)nc2c1`, in [1], the Activity worked out at 94.5%.

Consider `CCOc1ccc2c(C(C)C)cc(-c3cc4c(C(C)C)cc(-c5cc6ccccc6nc5N5CCCC5)cc4nc3OCC)cc2n1`, for which, in data set [1], the Activity amounted to 95.3%.

Regarding `CCCOc1nc2ccccc2cc1-c1cc(C(C)C)c2cc(-c3cc(C(C)C)c4ccc(N5CCOCC5)nc4c3)c(OCCC)nc2c1`, the Activity in data set [1] worked out at 92.9%.

As for `CCCOc1nc2cc(-c3cc4ccccc4nc3N3CCOCC3)cc(C(C)C)c2cc1-c1cc(C(C)C)c2ccc(OCC)nc2c1`, the Activity in data set [1] is 95.2%.

Regarding `CCCOc1ccc2c(C(C)C)cc(-c3cc4ccccc4nc3N3CCOCC3)cc2n1`, the half-maximal effective concentration (EC50) was 9.2 µM in data set [2], 7.9 µM in data set [3], more than 100 µM in data set [4] and 8.2 µM in data set [5]. In data set [1], the Activity came to 32.7%. Also, the outcome in data set [6] was inactive.

For the compound `CCOc1ccc2c(C(C)C)cc(-c3cc4ccccc4nc3N3CCOCC3)cc2n1`, the 50% effective concentration (EC50) in data set [2] was 2.7 µM; in data set [3], 3.5 µM; in data set [4], 14.6 µM; in [5] it was 24 µM. Also, the Activity in data set [1] was found to be 37.9%. Besides, the outcome in data set [7], in data set [8] and in [6] was inactive.

Consider `CCOc1nc2cc(-c3cc4ccccc4nc3N3CCOCC3)cc(C(C)C)c2cc1-c1cc(C(C)C)c2ccc(N3CCOCC3)nc2c1`, for which the Activity in data set [1] was 96.5%.

`CN(C)CC[C@H](CSc1ccccc1)Nc1ccc(S(=O)(=O)NC(=O)c2ccc(N3CCN(Cc4ccccc4-c4ccc(Cl)cc4)CC3)cc2)cc1[N+](=O)[O-]`: the outcome in data set [9] was inactive. Further, the outcome in data set [7], in data set [8] and in data set [6] was Active.

Turning to `CCCOc1nc2cc(-c3cc4ccccc4nc3N3CCCC3)cc(C(C)C)c2cc1-c1cc(C(C)C)c2ccc(N3CCCC3)nc2c1`, in data set [1], the Activity is 90.5%.

Consider `CCOc1nc2cccc(C(C)C)c2cc1-c1cc(C(C)C)c2ccc(N3CCCC3)nc2c1`, for which the Activity in data set [1] was determined as 91.6%.

For `CC(C)c1cc(-c2cc3ccccc3nc2N2CCOCC2)cc2nc(N3CCOCC3)ccc12`, in [1], the Activity came out at 67.9%.

As to `CCOc1ccc2c(C(C)C)cc(-c3cc4ccccc4nc3N3CCCC3)cc2n1`, the EC50 in [2] is 3.5 µM; in [3] it was 2.1 µM; in data set [4] it was 6.2 µM; in [5], 25.5 µM. Further, the Activity in [1] is 0.42%; in data set [10] it was “Non-toxic”. For the same compound, the result in [7] and in data set [8] was Active. The outcome in data set [11] and in [6] was inactive.

Regarding `CCCOc1ccc2c(C(C)C)cc(-c3cc4c(C(C)C)cc(-c5cc6ccccc6nc5N5CCCC5)cc4nc3OCC)cc2n1`, in [1], the Activity came out at 96.4%.

`CN[C@@H]1C[C@H]2O[C@@](C)([C@@H]1OC)n1c3ccccc3c3c4c(c5c6ccccc6n2c5c31)C(=O)NC4`: the outcome in data set [12] was Active.

On to `CCCOc1nc2cc(-c3cc4ccccc4nc3N3CCOCC3)cc(C(C)C)c2cc1-c1cc(C(C)C)c2ccc(N3CCCC3)nc2c1`, for which the Activity in data set [1] came out at 93.4%.

As for `COC1=CC(c2cc3ccccc3[nH]2)=N/C1=C\c1[nH]c(C)cc1C` [OBATOCLAX], the 50% effective concentration (EC50) turned out to be 0.3 µM in data set [2], 0.5 µM in [3], 0.9 µM in data set [4] and 0.6 µM in data set [5]. For the same compound, the result in data set [9] was inactive. The result in [7], in data set [8] and in data set [6] was Active.

For the compound `CCCOc1nc2ccccc2cc1-c1cc(C(C)C)c2ccc(N3CCCC3)nc2c1`, the Activity in data set [1] amounted to 86.8%.

As for `CC(C)c1cc(-c2cc3ccccc3nc2N2CCCC2)cc2nc(N3CCCC3)ccc12`, the EC50 in data set [2] was 1.4 µM; in data set [3], 2.3 µM; in data set [4], more than 100 µM; in data set [5], 21.5 µM. Moreover, the Activity in data set [1] is 4.37%. Further, the result in data set [7], in [8] and in [6] was inactive.

As to `CCCOc1nc2ccccc2cc1-c1cc(C(C)C)c2cc(-c3cc(C(C)C)c4ccc(N5CCCC5)nc4c3)c(OCCC)nc2c1`, the Activity in [1] was 94.6%.

Turning to `CCCOc1ccc2c(C(C)C)cc(-c3cc4c(C(C)C)cc(-c5cc6ccccc6nc5N5CCOCC5)cc4nc3OCCC)cc2n1`, the Activity in [1] is 92.3%.

As to `CCOc1nc2ccccc2cc1-c1cc(C(C)C)c2cc(-c3cc(C(C)C)c4ccc(N5CCCC5)nc4c3)c(OCC)nc2c1`, in data set [1], the Activity is 92.3%.

With `CCCOc1nc2cc(-c3cc4ccccc4nc3N3CCOCC3)cc(C(C)C)c2cc1-c1cc(C(C)C)c2ccc(N3CCOCC3)nc2c1`, the Activity in data set [1] stood at 81.6%.

As to `CCCOc1nc2cc(-c3cc4ccccc4nc3N3CCCC3)cc(C(C)C)c2cc1-c1cc(C(C)C)c2ccc(N3CCOCC3)nc2c1`, the Activity in data set [1] was 96.5%.

On to `CCCOc1nc2ccccc2cc1-c1cc(C(C)C)c2ccc(N3CCOCC3)nc2c1`, for which the half-maximal effective concentration (EC50) is 6.6 µM in data set [2], 11.6 µM in data set [3], more than 100 µM in [4] and 17.8 µM in data set [5]. For the same compound, the Activity in [1] was found to be 55.5%. Also, the outcome in data set [7], in data set [8] and in data set [6] was inactive.

As to `CCCOc1ccc2c(C(C)C)cc(-c3cc4c(C(C)C)cc(-c5cc6ccccc6nc5N5CCCC5)cc4nc3OCCC)cc2n1`, the Activity in [1] is 92.8%.

For the compound `CC(C)=CCC[C@]1(C)C=Cc2c(O)c3c(c(CC=C(C)C)c2O1)O[C@]12C(=C[C@@H]4C[C@H]1C(C)(C)O[C@@]2(C/C=C(/C)C(=O)O)C4=O)C3=O`, the result in data set [13], in data set [14] and in data set [15] was inactive. In addition, the outcome in data set [12] was Active.

Turning to `CCOc1nc2ccccc2cc1-c1cc(C(C)C)c2cc(-c3cc(C(C)C)c4ccc(N5CCOCC5)nc4c3)c(OCC)nc2c1`, the Activity in data set [1] came to 93.6%.

For `CCOc1nc2cc(-c3cc4ccccc4nc3N3CCCC3)cc(C(C)C)c2cc1-c1cc(C(C)C)c2ccc(N3CCCC3)nc2c1`, the Activity in data set [1] stood at 95.1%.

Turning to `CCCOc1ccc2c(C(C)C)cc(-c3cc4ccccc4nc3N3CCCC3)cc2n1`, the Activity in [1] turned out to be 84.4%.

With `CCOc1nc2cc(-c3cc4ccccc4nc3N3CCCC3)cc(C(C)C)c2cc1-c1cc(C(C)C)c2ccc(N3CCOCC3)nc2c1`, the Activity in data set [1] amounted to 91%.

As to `CCOc1nc2cc(-c3cc4ccccc4nc3N3CCOCC3)cc(C(C)C)c2cc1-c1cc(C(C)C)c2ccc(N3CCCC3)nc2c1`, the Activity in data set [1] was 92.2%.

As to `CCOc1nc2cccc(C(C)C)c2cc1-c1cc(C(C)C)c2ccc(N3CCOCC3)nc2c1`, the Activity in [1] is 70.3%.

In general, EC50 refers to the concentration needed to bring the measured effect to its halfway point.
